According to ChEMBL document CHEMBL1250546, “Synthesis of non-purine analogs of 6-aryl-9-benzylpurines, and their antimycobacterial activities. Compounds modified in the imidazole ring” (Bioorg Med Chem, 2010):
Converted amounts (≈) assume the structure as drawn.

Experiments:
[1] = system: Mycobacterium tuberculosis; experiment: Antibacterial activity against Mycobacterium tuberculosis; assay type: functional
[2] = system: Mycobacterium tuberculosis; experiment: Antibacterial activity against Mycobacterium tuberculosis H37Rv ATCC 27294 after 7 days by microplate alamar blue assay; assay type: functional; settings: H37Rv ATCC 27294, 168 h
Outline: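 Microplate alamar blue assay in 7H12 medium against M. tuberculosis H37Rv ATCC 27294 and against rifampicin-, isoniazid-, streptomycin- and kanamycin-resistant Mtb strains. Bacteria were incubated with test samples for 7 days, then fluorescence was read. MIC is the lowest concentration giving at least a 90% fluorescence reduction relative to untreated controls.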

Vero = experiment: Cytotoxicity against african green monkey Vero cells; assay type: cell-based; settings: Chlorocebus sabaeus
Outline: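 Mammalian-cell toxicity was measured in VERO cells and expressed as EC₅₀.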

[3] = Selectivity index, ratio of EC50 for african green monkey Vero cells to MIC for Mycobacterium tuberculosis H37Rv ATCC 27294; assay type: functional
Staphylococcus aureus = experiment: Antibacterial activity against Staphylococcus aureus; assay type: functional
Escherichia coli = experiment: Antibacterial activity against Escherichia coli; assay type: functional

Row | SMILES | MIC [1] [µg/mL] | MIC [2] [µM] | EC50 (Vero) [µM] | Selectivity Index [3] | MIC (Staphylococcus aureus) [µg/mL] | MIC (Escherichia coli) [µg/mL]
1 | COc1ccc(Cn2cnc3c(-c4cccs4)nc(Cl)nc32)cc1 | 0.78 (≈ 2.19 µM) |  |  |  |  | 
2 | COc1ccc(Cn2ccc3c(-c4ccco4)nc(OC)nc32)cc1 |  | 0.22 (≈ 0.0738 µg/mL) | 45 | 205 |  | 
3 | COc1ccc(Cn2nnc3c(-c4ccco4)ncnc32)cc1 |  | 2.4 (≈ 0.738 µg/mL) | > 130 | >54 | > 32 | > 90
4 | COc1ccc(Cn2cnc3c(-c4ccco4)ncnc32)cc1 | 1.65 (≈ 5.39 µM) | 2.1 (≈ 0.643 µg/mL) | > 206 | >98 |  | 
5 | COc1ccc(Cc2cn(C)c3c(-c4ccco4)ncnc23)cc1 |  | 97 (≈ 31 µg/mL) |  |  | > 32 | > 90
6 | COc1ccc(Cn2ccc3c(-c4cccs4)ncnc32)cc1 |  | 0.35 (≈ 0.112 µg/mL) | 40 | 114 |  | 
7 | COc1ccc(C(=O)c2c[nH]c3c(-c4ccco4)ncnc23)cc1 |  | > 300 |  |  | > 32 | > 90
8 | COc1ccc(Cn2cnc3c(-c4ccco4)nc(Cl)nc32)cc1 | 0.39 (≈ 1.14 µM) | 0.36 (≈ 0.123 µg/mL) | > 117 | >325 |  | 
9 | CO[C@H]1/C=C/O[C@@]2(C)Oc3c(C)c(O)c4c(O)c(c(/C=N/N5CCN(C)CC5)c(O)c4c3C2=O)NC(=O)/C(C)=C\C=C\[C@H](C)[C@H](O)[C@@H](C)[C@@H](O)[C@@H](C)[C@H](OC(C)=O)[C@@H]1C [RIFAMPIN] | 0.25 (≈ 0.304 µM) |  |  |  |  | 
10 | COc1ccc(Cn2ncc3c(-c4ccco4)ncnc32)cc1 |  | 3.6 (≈ 1.1 µg/mL) | > 327 | >91 | > 32 | > 90
11 | COc1ccc(Cn2ccc3c(-c4cccs4)nc(Cl)nc32)cc1 |  | 0.11 (≈ 0.0391 µg/mL) | 76 | 691 |  | 
12 | COc1ccc(C(=O)c2cn(C)c3c(-c4ccco4)ncnc23)cc1 |  | 192 (≈ 64 µg/mL) |  |  | > 32 | > 90
13 | COc1ccc(Cn2ccc3c(-c4ccco4)ncnc32)cc1 |  | 0.16 (≈ 0.0489 µg/mL) | > 131 | >756 | > 32 | > 90
14 | COc1ccc(Cn2ccc3c(-c4ccco4)nc(Cl)nc32)cc1 |  | 0.08 (≈ 0.0272 µg/mL) | 85 | 1063 | > 32 | > 90
